pIC50: −log10 of the molar value.

The pIC50 is the negative decadic logarithm of the IC50, by convention in mol/L.

Tested on in one assay: not listed separately
Briefly: Cytotoxicity against human SMMC7721 cells assessed growth inhibition at 40 uM after 48 hrs by MTS assay relative to control. It is filed as functional. The following applies: SMMC-7721, 48 h, read-out: GI. Summed up: (§1)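 Cultured in RPMI-1640 or DMEM with 10% FBS at 37 °C under 5% CO2. Cells seeded, given 12 h at 37 °C, then treated with compound at 40 μM for 48 h. Growth inhibition measured by MTS assay (formazan colorimetry).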
Background: Tetrazolium assays rely on reduction of a dye to a coloured formazan, in cell work by metabolically active cells.
For the compound `C=C1C(=O)[C@]23C[C@@H]1CC[C@H]2C12[C@@H](OC)O[C@@H](O)[C@@H]1C(C)(C)CC[C@@H]2OC3=O` (stereo partly specified), the inhibition of growth at 40 µM is > 50%.
Same read-out and setting: for `C=C1C(=O)[C@]23C[C@@H]1C[C@@H](O)[C@H]2C12CO[C@@H]4OC[C@](C)(CC[C@@H]1OC3=O)[C@@H]42` (stereo partly specified) the value was > 50%; for `C=C1C(=O)[C@]23C[C@@H]1CC[C@H]2C12C(O)O[C@@H](O)[C@@H]1C(C)(C)CC[C@@H]2OC3=O` (stereo partly specified), > 50%.
The same measure, in the same setting: for `C=C1C(=O)[C@]23C[C@@H]1CC[C@H]2C12CO[C@@H](O)[C@@H]1C(C)(C)[C@@H](O)C[C@@H]2OC3=O` (stereo partly specified) the value was > 50%.

For another assay, the system named is SW480. Briefly: Cytotoxicity against human SW480 cells assessed as cell viability after 48 hrs by MTS assay. It is filed as functional, cell-based. The following applies: SW480, 48 h. The procedure, abridged:
(§2)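 Cells grown in RPMI-1640 or DMEM with 10% FBS at 37 °C, 5% CO2. Seeded, incubated 12 h, then exposed to a range of concentrations in triplicate for 48 h. Viability read by MTS reduction to formazan. IC50 calculated by Reed and Muench method; cis-platin positive control.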
As to `C=C1C(=O)[C@]23C[C@@H]1CC[C@H]2C12[C@@H](OC)O[C@@H](O)[C@@H]1C(C)(C)CC[C@@H]2OC3=O` (stereo partly specified), the pIC50 is 5.41.
Turning to `C=C1C(=O)[C@]23C[C@@H]1C[C@@H](O)[C@H]2C12CO[C@@H]4OC[C@](C)(CC[C@@H]1OC3=O)[C@@H]42` (stereo partly specified), the pIC50 is < 4.40.
On the same count and under the same terms, for `C=C1C(=O)[C@]23C[C@@H]1CC[C@H]2C12C(O)O[C@@H](O)[C@@H]1C(C)(C)CC[C@@H]2OC3=O` (stereo partly specified) the value was 4.83.
In the case of `C=C1C(=O)[C@]23C[C@@H]1CC[C@H]2C12CO[C@@H](O)[C@@H]1C(C)(C)[C@@H](O)C[C@@H]2OC3=O` (stereo partly specified), the pIC50 was 5.26.

Tested on in a further assay: not listed separately
Kind of assay: Cytotoxicity against human HL60 cells assessed growth inhibition at 40 uM after 48 hrs by MTS assay relative to control. It counts as functional. To be noted: HL-60, 48 h, read-out: GI. Summed up: as §1
In the case of `C=C1C(=O)[C@]23C[C@@H]1CC[C@H]2C12[C@@H](OC)O[C@@H](O)[C@@H]1C(C)(C)CC[C@@H]2OC3=O` (stereo partly specified), the inhibition of growth at 40 µM is > 50%.
Still for that read-out and setting: for `C=C1C(=O)[C@]23C[C@@H]1C[C@@H](O)[C@H]2C12CO[C@@H]4OC[C@](C)(CC[C@@H]1OC3=O)[C@@H]42` (stereo partly specified) the value was > 50%; for `C=C1C(=O)[C@]23C[C@@H]1CC[C@H]2C12C(O)O[C@@H](O)[C@@H]1C(C)(C)CC[C@@H]2OC3=O` (stereo partly specified), > 50%; for `C=C1C(=O)[C@]23C[C@@H]1CC[C@H]2C12CO[C@@H](O)[C@@H]1C(C)(C)[C@@H](O)C[C@@H]2OC3=O` (stereo partly specified), > 50%.

A further assay concerns A549. Kind of assay: Cytotoxicity against human A549 cells assessed as cell viability after 48 hrs by MTS assay. It counts as functional, cell-based. The following applies: A549, 48 h. Summed up:
as §2
Regarding `C=C1C(=O)[C@]23C[C@@H]1CC[C@H]2C12[C@@H](OC)O[C@@H](O)[C@@H]1C(C)(C)CC[C@@H]2OC3=O` (stereo partly specified), the pIC50 is 5.92.
On the same count and under the same terms, for `C=C1C(=O)[C@]23C[C@@H]1C[C@@H](O)[C@H]2C12CO[C@@H]4OC[C@](C)(CC[C@@H]1OC3=O)[C@@H]42` (stereo partly specified) the value was 4.99; for `C=C1C(=O)[C@]23C[C@@H]1CC[C@H]2C12C(O)O[C@@H](O)[C@@H]1C(C)(C)CC[C@@H]2OC3=O` (stereo partly specified), 4.41.
Same read-out and setting: for `C=C1C(=O)[C@]23C[C@@H]1CC[C@H]2C12CO[C@@H](O)[C@@H]1C(C)(C)[C@@H](O)C[C@@H]2OC3=O` (stereo partly specified) the value was 4.88.

Another assay deals with A549. Briefly: Cytotoxicity against human A549 cells assessed growth inhibition at 40 uM after 48 hrs by MTS assay relative to control. It is filed as functional. The following applies: A549, 48 h, read-out: GI. The procedure, abridged:
as §1
Consider `C=C1C(=O)[C@]23C[C@@H]1CC[C@H]2C12[C@@H](OC)O[C@@H](O)[C@@H]1C(C)(C)CC[C@@H]2OC3=O` (stereo partly specified), for which the inhibition of growth at 40 µM is > 50%.
Same read-out and setting: for `C=C1C(=O)[C@]23C[C@@H]1C[C@@H](O)[C@H]2C12CO[C@@H]4OC[C@](C)(CC[C@@H]1OC3=O)[C@@H]42` (stereo partly specified) the value was > 50%; for `C=C1C(=O)[C@]23C[C@@H]1CC[C@H]2C12C(O)O[C@@H](O)[C@@H]1C(C)(C)CC[C@@H]2OC3=O` (stereo partly specified), > 50%; for `C=C1C(=O)[C@]23C[C@@H]1CC[C@H]2C12CO[C@@H](O)[C@@H]1C(C)(C)[C@@H](O)C[C@@H]2OC3=O` (stereo partly specified), > 50%.

Tested on in the next assay: not listed separately
Kind of assay: Cytotoxicity against human SMMC7721 cells assessed as cell viability after 48 hrs by MTS assay. It is filed as functional, cell-based. The following applies: SMMC-7721, 48 h. Summed up:
as §2
`C=C1C(=O)[C@]23C[C@@H]1CC[C@H]2C12[C@@H](OC)O[C@@H](O)[C@@H]1C(C)(C)CC[C@@H]2OC3=O` (stereo partly specified): the pIC50 was 5.33.
Same read-out and setting: for `C=C1C(=O)[C@]23C[C@@H]1C[C@@H](O)[C@H]2C12CO[C@@H]4OC[C@](C)(CC[C@@H]1OC3=O)[C@@H]42` (stereo partly specified) the value was 4.90.
Same read-out and setting: for `C=C1C(=O)[C@]23C[C@@H]1CC[C@H]2C12C(O)O[C@@H](O)[C@@H]1C(C)(C)CC[C@@H]2OC3=O` (stereo partly specified) the value was 4.50.
`C=C1C(=O)[C@]23C[C@@H]1CC[C@H]2C12CO[C@@H](O)[C@@H]1C(C)(C)[C@@H](O)C[C@@H]2OC3=O` (stereo partly specified): the pIC50 was 5.01.

Another assay relates to RAW264.7. Briefly: Inhibition of LPS-induced NO production in mouse RAW264.7 cells at 25 uM preincubated with compound followed by LPS challenge measured after 18 hrs by Griess method. It is filed as functional, cell-based.
Conditions: not given
Summed up:
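RAW264.7 macrophages seeded at 2 × 10^5 cells/well and treated with serial compound dilutions (maximum 25 μM), then stimulated with LPS 1 μg/mL for 18 h. Supernatant nitrite measured with Griess reagents, absorbance 550 nm. MG-132 positive control. Viability checked in parallel by MTT to exclude cytotoxic interference.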
Background: Griess reagent forms a coloured azo dye with nitrite.
With `C=C1C(=O)[C@]23C[C@@H]1CC[C@H]2C12[C@@H](OC)O[C@@H](O)[C@@H]1C(C)(C)CC[C@@H]2OC3=O` (stereo partly specified), the pIC50 is 5.87.
As for `C=C1C(=O)[C@]23C[C@@H]1C[C@@H](O)[C@H]2C12CO[C@@H]4OC[C@](C)(CC[C@@H]1OC3=O)[C@@H]42` (stereo partly specified), the pIC50 is 5.45.
Turning to `C=C1C(=O)[C@]23C[C@@H]1CC[C@H]2C12C(O)O[C@@H](O)[C@@H]1C(C)(C)CC[C@@H]2OC3=O` (stereo partly specified), the pIC50 is 5.13.
With `C=C1C(=O)[C@]23C[C@@H]1CC[C@H]2C12CO[C@@H](O)[C@@H]1C(C)(C)[C@@H](O)C[C@@H]2OC3=O` (stereo partly specified), the pIC50 was 5.45.

For the next assay, the system named is MCF7. Briefly: Cytotoxicity against human MCF7 cells assessed as cell viability after 48 hrs by MTS assay. It is filed as functional, cell-based. To be noted: MCF7, 48 h. Summed up:
as §2
For the compound `C=C1C(=O)[C@]23C[C@@H]1CC[C@H]2C12[C@@H](OC)O[C@@H](O)[C@@H]1C(C)(C)CC[C@@H]2OC3=O` (stereo partly specified), the pIC50 was 5.41.
Same read-out and setting: for `C=C1C(=O)[C@]23C[C@@H]1C[C@@H](O)[C@H]2C12CO[C@@H]4OC[C@](C)(CC[C@@H]1OC3=O)[C@@H]42` (stereo partly specified) the value was 4.86; for `C=C1C(=O)[C@]23C[C@@H]1CC[C@H]2C12C(O)O[C@@H](O)[C@@H]1C(C)(C)CC[C@@H]2OC3=O` (stereo partly specified), < 4.40.
With `C=C1C(=O)[C@]23C[C@@H]1CC[C@H]2C12CO[C@@H](O)[C@@H]1C(C)(C)[C@@H](O)C[C@@H]2OC3=O` (stereo partly specified), the pIC50 is 4.80.

Tested on in another assay: not listed separately
Briefly: Cytotoxicity against human HL60 cells assessed as cell viability after 48 hrs by MTS assay. It is filed as functional, cell-based. To be noted: HL-60, 48 h. Summed up:
as §2
`C=C1C(=O)[C@]23C[C@@H]1CC[C@H]2C12[C@@H](OC)O[C@@H](O)[C@@H]1C(C)(C)CC[C@@H]2OC3=O` (stereo partly specified): the pIC50 is 5.46.
In the case of `C=C1C(=O)[C@]23C[C@@H]1C[C@@H](O)[C@H]2C12CO[C@@H]4OC[C@](C)(CC[C@@H]1OC3=O)[C@@H]42` (stereo partly specified), the pIC50 was 4.84.
For `C=C1C(=O)[C@]23C[C@@H]1CC[C@H]2C12C(O)O[C@@H](O)[C@@H]1C(C)(C)CC[C@@H]2OC3=O` (stereo partly specified), the pIC50 is 4.77.
Still for that read-out and setting: for `C=C1C(=O)[C@]23C[C@@H]1CC[C@H]2C12CO[C@@H](O)[C@@H]1C(C)(C)[C@@H](O)C[C@@H]2OC3=O` (stereo partly specified) the value was 5.04.

Source of the values: ChEMBL document CHEMBL3779809, “Bioactive Enmein-Type ent-Kaurane Diterpenoids from Isodon phyllostachys” (J Nat Prod, 2016).
